ChEMBL document CHEMBL1147016, “Vasorelaxant activity of phthalazinones and related compounds” (Bioorg Med Chem Lett, 2006)
Each block holds one compound with its values, some of them ahead of it.

How the values were obtained:
[1] = biological target: T1, Alpha-1D adrenergic receptor (Rattus norvegicus, UniProt P23944); test: Vasorelaxation of phenylephrine-stimulated Wistar rat aorta contraction; type: functional, tissue-based
T1 sequence (P23944 whole entry): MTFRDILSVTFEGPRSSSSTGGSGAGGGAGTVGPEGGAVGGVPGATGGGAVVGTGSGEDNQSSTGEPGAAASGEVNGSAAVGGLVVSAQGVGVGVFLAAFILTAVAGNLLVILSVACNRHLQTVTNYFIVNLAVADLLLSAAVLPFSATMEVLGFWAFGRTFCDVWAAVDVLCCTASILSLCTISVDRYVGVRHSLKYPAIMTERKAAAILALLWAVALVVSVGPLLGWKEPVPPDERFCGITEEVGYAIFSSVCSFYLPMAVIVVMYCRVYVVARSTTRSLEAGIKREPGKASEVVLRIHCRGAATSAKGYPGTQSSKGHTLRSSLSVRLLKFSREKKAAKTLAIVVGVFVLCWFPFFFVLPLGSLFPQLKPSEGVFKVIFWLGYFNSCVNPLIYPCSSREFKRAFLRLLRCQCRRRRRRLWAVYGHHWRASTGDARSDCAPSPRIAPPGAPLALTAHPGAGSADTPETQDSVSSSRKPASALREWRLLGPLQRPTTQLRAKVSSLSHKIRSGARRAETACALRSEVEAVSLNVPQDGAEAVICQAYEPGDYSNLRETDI
How it was run: (§1)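 Isolated rat aorta rings equilibrated 1 h at 2 g resting tension in Krebs solution, changed periodically. Contracted with 10^-5 M phenylephrine; at steady maximal contraction compounds added progressively over 30 min up to 10^-5 M or 10^-4 M. Responses read after 30 min as % relaxation of PE contraction; EC50 calculated when relaxation exceeded 60%.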

[2] = biological target: T2, Alpha-1D adrenergic receptor (Rattus norvegicus) (UniProt P23944); test: Inhibition of phenylephrine-stimulated Wistar rat aorta contraction at 10 uM; type: functional, tissue-based; parameters: scale not given: the % may be the effect or the level left; how it was run: as §1
T2 sequence (whole entry): T1 sequence (P23944 whole entry)

[3] = biological target: T3, Alpha-1A adrenergic receptor (Rattus norvegicus) (UniProt P43140); test: Affinity to Adrenergic alpha-1A receptor in Wistar rat vas deferens; type: tissue-based
T3 sequence (whole entry): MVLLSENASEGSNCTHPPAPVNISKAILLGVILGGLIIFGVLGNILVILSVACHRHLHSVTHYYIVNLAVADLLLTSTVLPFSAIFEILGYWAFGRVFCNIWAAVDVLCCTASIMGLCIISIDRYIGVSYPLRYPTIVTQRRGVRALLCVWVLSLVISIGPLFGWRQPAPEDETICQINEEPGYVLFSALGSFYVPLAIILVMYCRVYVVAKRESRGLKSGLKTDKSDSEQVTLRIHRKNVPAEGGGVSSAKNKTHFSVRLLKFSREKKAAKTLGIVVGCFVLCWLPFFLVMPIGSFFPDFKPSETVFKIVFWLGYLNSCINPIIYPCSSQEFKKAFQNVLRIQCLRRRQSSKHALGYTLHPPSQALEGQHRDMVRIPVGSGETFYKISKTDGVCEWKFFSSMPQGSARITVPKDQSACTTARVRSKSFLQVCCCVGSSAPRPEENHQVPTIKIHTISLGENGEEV
How it was run: (§2)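 Wistar rat vas deferens cleaned of connective tissue, held in Krebs–Henseleit at 37 °C, 95% O2–5% CO2, 1 g resting tension. Control noradrenaline concentration–response curve obtained, tissue then equilibrated with a fixed compound concentration for at least 30 min before a second NA curve. Time-matched controls; responses as % of control maximum; means ± SE.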

[4] = biological target: T3, Alpha-1A adrenergic receptor (Rattus norvegicus); test: Inhibition of noradrenaline-stimulated Wistar rat vas deferens contraction at 1 uM; type: functional; how it was run: as §2
[5] = biological target: T3, Alpha-1A adrenergic receptor (Rattus norvegicus); test: Inhibition of noradrenaline-stimulated Wistar rat vas deferens contraction at 10 uM; type: functional; how it was run: as §2
[6] = biological target: T4, Alpha-1A adrenergic receptor (Rattus norvegicus, UniProt P43140); test: Vasorelaxation of noradrenaline-stimulated Wistar rat vas deferens contraction; type: functional, tissue-based; how it was run: as §2
T4 sequence (P43140 whole entry): T3 sequence (whole entry)

[7] = biological target: T2, Alpha-1D adrenergic receptor (Rattus norvegicus); test: Inhibition of phenylephrine-stimulated Wistar rat aorta contraction at 100 uM; type: functional, tissue-based; parameters: scale not given: the % may be the effect or the level left; how it was run: as §1
[8] = biological target: T5, Alpha-1B adrenergic receptor (Rattus norvegicus) (UniProt P15823); test: Affinity to Adrenergic alpha-1B receptor in Wistar rat spleen; type: tissue-based
T5 sequence (whole entry): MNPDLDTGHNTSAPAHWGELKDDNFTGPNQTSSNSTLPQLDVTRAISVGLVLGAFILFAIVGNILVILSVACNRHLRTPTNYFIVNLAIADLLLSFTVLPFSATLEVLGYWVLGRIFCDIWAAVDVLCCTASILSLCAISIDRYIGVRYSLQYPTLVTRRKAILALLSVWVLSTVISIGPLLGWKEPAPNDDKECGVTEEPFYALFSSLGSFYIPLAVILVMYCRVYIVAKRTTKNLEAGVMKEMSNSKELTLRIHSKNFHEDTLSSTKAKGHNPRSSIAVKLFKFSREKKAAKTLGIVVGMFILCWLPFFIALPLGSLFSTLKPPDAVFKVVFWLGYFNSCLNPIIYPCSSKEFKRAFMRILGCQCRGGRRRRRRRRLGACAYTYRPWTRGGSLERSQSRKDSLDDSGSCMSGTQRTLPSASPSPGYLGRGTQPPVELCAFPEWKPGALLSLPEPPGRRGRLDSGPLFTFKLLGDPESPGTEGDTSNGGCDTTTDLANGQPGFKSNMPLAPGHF
How it was run: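 Longitudinal rat spleen strips at 1 g tension in Krebs, 37 °C. After stabilisation, single 10^-4 M phenylephrine dose, washout, then PE dose–response curves on two separate strips, control and after 30 min incubation with compound. Values as % of the first PE response.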

[9] = biological target: T2, Alpha-1D adrenergic receptor (Rattus norvegicus); test: Affinity to Adrenergic Alpha-1D receptor in Wistar rat aorta; type: tissue-based
How it was run: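 Rat aorta rings stabilised, then cumulative vasoconstrictor additions until plateau; contraction as % of control response. Protocol repeated after 30 min compound incubation.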

Structure (SMILES): CSc1ccc(Cc2nn(-c3ccc([N+](=O)[O-])cc3)c(=O)c3ccccc23)cc1
EC50 [1]: > 100 µM

Structure (SMILES): COc1ccc(Cc2nn(-c3ccccc3)c(=O)c3ccccc23)cc1OC
EC50 [1]: > 100 µM

Structure (SMILES): COc1ccc(CC(=O)c2ccccc2C(=O)N2CCCCC2)cc1OC
Activity [2]: 30%

Structure (SMILES): COc1cc(Cc2nnc(O)c3ccccc23)cc(OC)c1OC
EC50 [1]: > 100 µM
Activity [7]: 34.3%

Structure (SMILES): COc1ccc(Cc2nn(C(C)(C)C)c(=O)c3ccccc23)cc1OC
EC50 [1]: 10 µM

Structure (SMILES): Oc1nnc(Cc2ccc(Cl)cc2)c2ccccc12
pD'2 [3]: 5.4
inhibition [4]: 16.3%
Activity [2]: 89.9%
inhibition [5]: 76.3%

Structure (SMILES): CCn1nc(Cc2ccc(SC)cc2)c2ccccc2c1=O
EC50 [1]: > 100 µM

Structure (SMILES): C=CCn1nc(Cc2ccc(OC)c(OC)c2)c2ccccc2c1=O
EC50 [1]: 9.8 µM

Structure (SMILES): COc1ccc(Cc2nn(C)c(=O)c3ccccc23)cc1
EC50 [1]: < 100 µM
Activity [7]: 61.6%

Structure (SMILES): O=c1c2ccccc2c(Cc2ccc(Cl)cc2)nn1-c1ccccc1
EC50 [1]: > 100 µM

Structure (SMILES): COc1ccc(Cc2nn(-c3ccc(Br)cc3)c(=O)c3ccccc23)cc1OC
EC50 [1]: > 100 µM

Structure (SMILES): CC(C)(C)n1nc(Cc2ccc(Cl)cc2)c2ccccc2c1=O
EC50 [1]: > 100 µM

Structure (SMILES): Cn1nc(Cc2ccc3ccccc3c2)c2ccccc2c1=O
Activity [2]: 44.6%
EC50 [1]: > 10 µM

Structure (SMILES): COc1ccc(C(=O)C(=O)c2ccccc2C(=O)N2CCCCC2)cc1OC
Activity [2]: 70%

Structure (SMILES): Oc1nnc(Cc2ccc(Cl)cc2Cl)c2ccccc12
Activity [2]: 61.3%
EC50 [1]: < 10 µM

Structure (SMILES): COc1ccc(CCc2cc(O)cc(OC)c2C(=O)O)cc1
Activity [7]: 34%

Structure (SMILES): CSc1ccc(Cc2nnc(O)c3ccccc23)cc1
Activity [2]: 66%

Structure (SMILES): CSc1ccc(Cc2nn(-c3ccc(Br)cc3)c(=O)c3ccccc23)cc1
EC50 [1]: > 100 µM

Structure (SMILES): O=c1[nH]nc(Cc2ccccc2)c2ccccc12
Activity [2]: 53%
EC50 [1]: ≤ 10 µM

Structure (SMILES): Cn1nc(Cc2ccccc2)c2ccccc2c1=O
pD'2 [3]: 5.8
inhibition [4]: 36.6%
Activity [2]: 55.7%
EC50 [1]: ≤ 10 µM
inhibition [5]: 98.8%
EC50 [6]: 1.5 µM

Structure (SMILES): CCCCn1nc(Cc2ccc(SC)cc2)c2ccccc2c1=O
EC50 [1]: > 100 µM

Structure (SMILES): Oc1nnc(Cc2ccc3ccccc3c2)c2ccccc12
Activity [2]: 43.9%
EC50 [1]: > 10 µM

Structure (SMILES): C=CCn1nc(Cc2ccc(SC)cc2)c2ccccc2c1=O
EC50 [1]: > 100 µM

Structure (SMILES): COc1ccc(Cc2nn(-c3ccc([N+](=O)[O-])cc3)c(=O)c3ccccc23)cc1OC
EC50 [1]: > 100 µM

Structure (SMILES): COc1ccc(CCc2cc(O)cc(OC)c2C(=O)N2CCCCC2)cc1
Activity [7]: 51%

Structure (SMILES): CCCCn1nc(Cc2ccc(Cl)cc2)c2ccccc2c1=O
EC50 [1]: > 100 µM

Structure (SMILES): Oc1nnc(Cc2ccc(Cl)c(Cl)c2)c2ccccc12
Activity [2]: 53.8%
EC50 [1]: ≤ 10 µM

Structure (SMILES): CSc1ccc(Cc2nn(C(C)(C)C)c(=O)c3ccccc23)cc1
EC50 [1]: > 100 µM

Structure (SMILES): COc1cc(Cc2nn(C)c(=O)c3ccccc23)cc(OC)c1OC
Activity [2]: 16.7%
EC50 [1]: > 10 µM

Structure (SMILES): O=c1c2ccccc2c(Cc2ccc(Cl)cc2)nn1-c1ccc(Br)cc1
EC50 [1]: > 30 µM

Structure (SMILES): OC1(Cc2ccc3c(c2)OCO3)c2ccccc2C2=NCCN21 (stereo unspecified)
Activity [2]: 47%

Structure (SMILES): COc1ccc(Cc2nnc(O)c3ccccc23)cc1
EC50 [1]: > 10 µM
Activity [7]: 39.3%

Structure (SMILES): CSc1ccc(Cc2nn(-c3ccccc3)c(=O)c3ccccc23)cc1
EC50 [1]: > 100 µM

Structure (SMILES): O=c1c2ccccc2c(Cc2ccc(Cl)cc2)nn1-c1ccc([N+](=O)[O-])cc1
EC50 [1]: 29 µM

Structure (SMILES): Cn1nc(Cc2cccc3ccccc23)c2ccccc2c1=O
Activity [2]: 39.8%
EC50 [1]: 14 µM

The remaining compounds from weak to strong by EC50 [1], led by results:

EC50 [1]: 5.5 µM
Structure (SMILES): CSc1ccc(Cc2n[nH]c(=O)c3ccccc23)cc1

EC50 [1]: 5.4 µM
Structure (SMILES): CCCCn1nc(Cc2ccc(OC)c(OC)c2)c2ccccc2c1=O

EC50 [1]: 5.3 µM
Structure (SMILES): CCn1nc(Cc2ccc(OC)c(OC)c2)c2ccccc2c1=O

Activity [2]: 60.3%
EC50 [1]: 4.9 µM
Structure (SMILES): Cn1nc(Cc2ccc(Cl)c(Cl)c2)c2ccccc2c1=O

Activity [2]: 79.2%
EC50 [1]: 4.4 µM
Structure (SMILES): Oc1nnc(Cc2cccc3ccccc23)c2ccccc12

Activity [2]: 83.8%
EC50 [1]: 3.7 µM
Structure (SMILES): COc1ccc(Cc2nnc(O)c3ccccc23)cc1OC

pD'2 [3]: 5.5
inhibition [4]: 24.3%
Activity [2]: 86.7%
EC50 [1]: 2.9 µM
inhibition [5]: 78.8%
EC50 [6]: 3 µM
Structure (SMILES): Oc1nnc(Cc2ccc3c(c2)OCO3)c2ccccc12

pD'2 [3]: 5.4
inhibition [4]: 16.9%
EC50 [1]: 2.6 µM
inhibition [5]: 70.4%
EC50 [6]: 4.4 µM
Structure (SMILES): C=CCn1nc(Cc2ccc(Cl)cc2)c2ccccc2c1=O

Activity [2]: 67.7%
EC50 [1]: 2.2 µM
Structure (SMILES): COc1ccc(Cc2nn(C)c(=O)c3ccccc23)cc1OC

Activity [2]: 76.3%
EC50 [1]: 1.9 µM
Structure (SMILES): Oc1nnc(Cc2ccccc2Cl)c2ccccc12

Activity [2]: 84%
EC50 [1]: 1.4 µM
Structure (SMILES): Cn1nc(Cc2ccccc2Cl)c2ccccc2c1=O

EC50 [1]: 1.3 µM
Structure (SMILES): CCn1nc(Cc2ccc(Cl)cc2)c2ccccc2c1=O

Activity [2]: 80.7%
EC50 [1]: 1.2 µM
Structure (SMILES): Cn1nc(Cc2ccc(Cl)cc2Cl)c2ccccc2c1=O

Activity [2]: 90.2%
EC50 [1]: 0.93 µM
Structure (SMILES): Cn1nc(Cc2ccc3c(c2)OCO3)c2ccccc2c1=O

Activity [2]: 87.2%
EC50 [1]: 0.93 µM
Structure (SMILES): CSc1ccc(Cc2nn(C)c(=O)c3ccccc23)cc1

EC50 [1]: 0.79 µM
EC50 [6]: 3.9 µM
Structure (SMILES): O=c1[nH]nc(Cc2ccc(Cl)cc2)c2ccccc12

pD'2 [3]: 6.1
inhibition [4]: 61.5%
Activity [2]: 99.3%
EC50 [1]: 0.43 µM
inhibition [5]: 95.4%
EC50 [6]: 0.81 µM
pD'2 [8]: 5.55
pD'2 [9]: 5.4
Structure (SMILES): Cn1nc(Cc2ccc(Cl)cc2)c2ccccc2c1=O
